Activity calls are given as the source filed them. The rule behind the calls is not given here.
Tests used:
[1] = Cmax in Swiss mouse at 10 mg/kg, po via gavage by LC-MS/MS analysis; format: ADME, organism-based; parameters: route oral, dose 10 mg/kg; conditions: in vivo
Method in brief: (§1)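 Female Swiss mice (n=3/group), fasted overnight, given single oral gavage dose in 0.5% CMC/0.5% Tween 80 (10 mL/kg) at 1, 3 or 10 mg/kg. Serial blood sampling at 0.16–8 h into heparinized tubes. Plasma extracted with acetonitrile containing verapamil internal standard and quantified by LC-MS/MS. Cmax, Tmax, AUC and t1/2 derived from the concentration–time profile.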

[2] = biological target: RAC-alpha serine/threonine-protein kinase (Homo sapiens) (UniProt P31749); experiment: Inhibition of human AKT1 at 1 uM using fluorescently labeled peptide substrate measured after 3 hrs by microfluidic mobility shift assay relative to control
Method in brief: (§2)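 Single-concentration screen at 1 µM in duplicate, 1% final DMSO. Kinase (typically 1 nM), fluorescently labeled peptide substrate (typically 1 µM), ATP at Km and Mg²⁺ incubated about 3 h at 25 °C, then EDTA-quenched. Substrate and phosphorylated product separated by microfluidic electrophoresis and quantified by fluorescence.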

[3] = biological target: Glycogen synthase kinase-3 beta (Homo sapiens) (UniProt P49841); experiment: Inhibition of human GSK3B at 1 uM using fluorescently labeled peptide substrate measured after 3 hrs by microfluidic mobility shift assay relative to control; method in brief: as §2
[4] = Toxicity in Swiss mouse assessed as change in body coat at 10 mg/kg, po administered twice daily via gavage for 5 days and measuring daily during compound dosing; format: organism-based; conditions: in vivo, 120 h, time 5 day
Method in brief: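 Female Swiss mice (3 treated, 2 vehicle controls) received oral gavage twice daily for 5 days, with compound formulated in 0.5% CMC and Tween 80. Body weight, body temperature, body coat, feed intake, eyes, feces and general activity were observed daily.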

[5] = Cmax in Swiss mouse at 1 mg/kg, po via gavage by LC-MS/MS analysis; format: ADME, organism-based; parameters: route oral, dose 1 mg/kg; conditions: in vivo; method in brief: as §1
[6] = Drug level in Swiss mouse uterus at 30 mg/kg, po administered twice daily via gavage for 5 days and measured post last dose by LC-MS/MS analysis; format: ADME, organism-based; conditions: time 5 day, read-out: Drug uptake
Method in brief: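 Female Swiss mice (n=3) given 30 mg/kg in 0.5% CMC/Tween 80 by oral gavage twice daily for 5 days, with two vehicle controls. After sacrifice, liver, kidney, lung, uterus and brain were collected, homogenized in water and solvent-extracted. Drug concentration (ng/g) measured by LC-MS/MS.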

SK-OV-3 = experiment: Antiproliferative activity against human SK-OV-3 cells after 48 hrs by MTT assay; format: functional, cell-based; conditions: SK-OV-3, 48 h
Method in brief: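 SK-OV-3 cells grown in McCoy's 5a with 10% FBS, 100 U/mL penicillin and 100 µg/mL streptomycin at 37 °C, 5% CO2, seeded at 10000 cells/well. Treated 48 h across 20 µM–0.001 µM. MTT (5 mg/mL in PBS) added for 4 h, DMSO solubilization, absorbance read at 550 nm. Four-parameter curve fit of % inhibition.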

[7] = biological target: Phosphatidylinositol 4-kinase beta (Homo sapiens) (UniProt Q9UBF8); experiment: Inhibition of human PI4kbeta at 1 uM using fluorescently labeled peptide substrate measured after 3 hrs by microfluidic mobility shift assay relative to control; method in brief: as §2
[8] = Toxicity in Swiss mouse assessed as discoloration of uterus at 30 mg/kg, po administered twice daily via gavage for 5 days and measured post last dose; format: organism-based; conditions: in vivo, 120 h, time 5 day
Method in brief: (§3)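 Female Swiss mice (3 treated, 2 controls) were gavaged twice daily for 5 days, with compound in 0.5% CMC and Tween 80. After the last dosing the animals were sacrificed. Liver, kidney, lung, uterus and brain were excised and inspected visually for morphology and color change.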

[9] = biological target: RAC-beta serine/threonine-protein kinase (Homo sapiens) (UniProt P31751); experiment: Inhibition of human AKT2 at 1 uM using fluorescently labeled peptide substrate measured after 3 hrs by microfluidic mobility shift assay relative to control; method in brief: as §2
[10] = Tmax in Swiss mouse at 10 mg/kg, po via gavage by LC-MS/MS analysis; format: ADME, organism-based; conditions: in vivo
Method in brief: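 Female Swiss mice (n=3/group) were fasted overnight, then gavaged with compound in 0.5% CMC/0.5% Tween 80 at 10 mL/kg. Serial blood samples at 0.16, 0.5, 1, 2, 4, 6 and 8 h were taken into heparinized tubes and spun to plasma. Plasma was extracted with acetonitrile containing verapamil (400 ng/mL) and quantified by LC-MS/MS against plasma calibration curves. Tmax was derived from the concentration–time profile.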

Cytochrome P450 2D6 = Cytochrome P450 2D6 (Homo sapiens, UniProt P10635); experiment: Inhibition of CYP2D6 in human liver microsomes using isoform-specific probe substrates preincubated for 5 mins followed by NADPH addition by LC-MS/MS analysis; format: ADME
Method in brief: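 Human liver microsomes premixed with buffer and a CYP-specific FDA-recommended probe substrate, then spiked with inhibitor, in duplicate. After 5 min preincubation at 37 °C, reaction started with NADPH and run at 37 °C for a set time, then quenched. Metabolite formation quantified by HPLC/LC-MS/MS to derive the concentration giving 50% inhibition.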

HCT-116 [11] = experiment: Antitumor activity against human HCT-116 cells xenografted in CD1 nude mouse assessed as tumor growth inhibition at 2.5 mg/kg, po administered once daily for 21 days and measured on day 3; format: functional, organism-based; conditions: time 21.0 day
Method in brief: (§4)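 Female CD1 nude mice bearing subcutaneous HCT116 xenografts, randomized at average tumor size 120–130 mm³, five per group. Dosed orally once daily at 2.5, 5, 10 or 20 mg/kg for 21 days alongside a vehicle control. Caliper measurement of tumor volume as (width² × length)/2, monitored every third day.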

[12] = Elimination half life in Swiss mouse at 10 mg/kg, po via gavage by LC-MS/MS analysis; format: ADME, organism-based; conditions: in vivo, read-out: beta t1/2 (converted); method in brief: as §1
[13] = biological target: Voltage-gated inwardly rectifying potassium channel KCNH2 (Homo sapiens, UniProt Q12809); experiment: Inhibition of human ERG channel trafficking expressed in mammalian expression system at 1 to 30 uM by HERG-Lite assay; conditions: dose 1-30 µM
Method in brief: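 HERG-lite assay scoring both channel blocking and trafficking inhibition, with test compound at 1, 10 and 30 µM. Geldanamycin (1 µM) served as the trafficking-inhibition reference and astemizole as the standard hERG binder.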

[14] = biological target: Protein kinase C zeta type (Homo sapiens) (UniProt Q05513); experiment: Inhibition of human PRKCZ at 1 uM using fluorescently labeled peptide substrate measured after 3 hrs by microfluidic mobility shift assay relative to control; method in brief: as §2
[15] = biological target: Dual specificity mitogen-activated protein kinase kinase 1 (Homo sapiens) (UniProt Q02750); experiment: Inhibition of human MEK1 at 1 uM using fluorescently labeled peptide substrate measured after 3 hrs by microfluidic mobility shift assay relative to control; method in brief: as §2
[16] = biological target: Phosphatidylinositol 4,5-bisphosphate 3-kinase catalytic subunit delta isoform (Homo sapiens) (UniProt O00329); experiment: Inhibition of human PI3kdelta at 1 uM using fluorescently labeled peptide substrate measured after 3 hrs by microfluidic mobility shift assay relative to control; method in brief: as §2
[17] = Toxicity in Swiss mouse assessed as morphological changes in brain at 30 mg/kg, po administered twice daily via gavage for 5 days and measured post last dose; format: organism-based; conditions: in vivo, 120 h, time 5 day; method in brief: as §3
HCT-116 [18] = experiment: Antitumor activity against human HCT-116 cells xenografted in po dosed CD1 nude mouse assessed as reduction in tumor volume administered once daily for 21 days and measured at 3 days interval during compound dosing; format: functional, organism-based; conditions: dose mg/kg 2.5-20, time 21.0 day; method in brief: as §4
[19] = biological target: Ribosomal protein S6 kinase beta-1 (Homo sapiens) (UniProt P23443); experiment: Inhibition of human P70S6K1 at 1 uM using fluorescently labeled peptide substrate measured after 3 hrs by microfluidic mobility shift assay relative to control; method in brief: as §2
Ribosomal protein S6 kinase beta-1 (Homo sapiens), sequence (P23443 whole entry, looked up): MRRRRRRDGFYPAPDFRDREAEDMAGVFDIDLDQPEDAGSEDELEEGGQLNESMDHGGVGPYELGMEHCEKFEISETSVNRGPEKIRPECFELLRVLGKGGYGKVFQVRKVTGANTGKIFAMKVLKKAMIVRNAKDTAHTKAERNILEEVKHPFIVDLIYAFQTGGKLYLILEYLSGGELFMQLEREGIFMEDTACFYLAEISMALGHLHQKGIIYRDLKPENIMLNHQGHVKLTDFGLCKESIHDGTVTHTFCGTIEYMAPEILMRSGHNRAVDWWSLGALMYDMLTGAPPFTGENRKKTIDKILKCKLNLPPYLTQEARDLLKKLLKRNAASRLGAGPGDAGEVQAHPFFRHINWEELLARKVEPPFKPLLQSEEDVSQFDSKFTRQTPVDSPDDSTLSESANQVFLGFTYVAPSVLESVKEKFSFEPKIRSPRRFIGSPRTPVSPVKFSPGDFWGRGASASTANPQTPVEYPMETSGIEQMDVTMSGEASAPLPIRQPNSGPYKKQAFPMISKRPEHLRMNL

RAC-beta serine/threonine-protein kinase (Homo sapiens), sequence (P31751 whole entry): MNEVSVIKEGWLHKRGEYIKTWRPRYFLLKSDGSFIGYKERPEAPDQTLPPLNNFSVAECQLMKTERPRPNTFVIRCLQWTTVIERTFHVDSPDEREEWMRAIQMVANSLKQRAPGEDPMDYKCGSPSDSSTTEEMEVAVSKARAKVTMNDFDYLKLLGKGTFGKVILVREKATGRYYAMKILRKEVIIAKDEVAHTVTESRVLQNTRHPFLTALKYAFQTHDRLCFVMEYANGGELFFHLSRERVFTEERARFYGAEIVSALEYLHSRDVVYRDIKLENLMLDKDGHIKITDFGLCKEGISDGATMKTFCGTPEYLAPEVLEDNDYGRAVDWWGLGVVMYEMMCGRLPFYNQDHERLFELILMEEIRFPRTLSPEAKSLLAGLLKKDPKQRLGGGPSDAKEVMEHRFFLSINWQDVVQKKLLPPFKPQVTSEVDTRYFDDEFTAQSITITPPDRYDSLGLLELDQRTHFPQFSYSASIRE
RAC-alpha serine/threonine-protein kinase (Homo sapiens), sequence (P31749 whole entry): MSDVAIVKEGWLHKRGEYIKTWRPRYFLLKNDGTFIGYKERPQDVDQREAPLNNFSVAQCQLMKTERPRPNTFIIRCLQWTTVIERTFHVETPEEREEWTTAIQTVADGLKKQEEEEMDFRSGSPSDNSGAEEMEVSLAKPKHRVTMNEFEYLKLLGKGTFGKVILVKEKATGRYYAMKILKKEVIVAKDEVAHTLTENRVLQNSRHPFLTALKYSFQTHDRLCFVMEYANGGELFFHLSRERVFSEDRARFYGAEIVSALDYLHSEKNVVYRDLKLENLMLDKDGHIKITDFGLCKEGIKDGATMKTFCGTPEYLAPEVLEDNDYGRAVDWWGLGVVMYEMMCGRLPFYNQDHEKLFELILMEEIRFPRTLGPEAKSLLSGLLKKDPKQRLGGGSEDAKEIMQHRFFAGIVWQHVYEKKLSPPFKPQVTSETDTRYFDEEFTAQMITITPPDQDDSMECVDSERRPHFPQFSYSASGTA
Phosphatidylinositol 4-kinase beta (Homo sapiens), sequence (Q9UBF8 2-816 limits assumed): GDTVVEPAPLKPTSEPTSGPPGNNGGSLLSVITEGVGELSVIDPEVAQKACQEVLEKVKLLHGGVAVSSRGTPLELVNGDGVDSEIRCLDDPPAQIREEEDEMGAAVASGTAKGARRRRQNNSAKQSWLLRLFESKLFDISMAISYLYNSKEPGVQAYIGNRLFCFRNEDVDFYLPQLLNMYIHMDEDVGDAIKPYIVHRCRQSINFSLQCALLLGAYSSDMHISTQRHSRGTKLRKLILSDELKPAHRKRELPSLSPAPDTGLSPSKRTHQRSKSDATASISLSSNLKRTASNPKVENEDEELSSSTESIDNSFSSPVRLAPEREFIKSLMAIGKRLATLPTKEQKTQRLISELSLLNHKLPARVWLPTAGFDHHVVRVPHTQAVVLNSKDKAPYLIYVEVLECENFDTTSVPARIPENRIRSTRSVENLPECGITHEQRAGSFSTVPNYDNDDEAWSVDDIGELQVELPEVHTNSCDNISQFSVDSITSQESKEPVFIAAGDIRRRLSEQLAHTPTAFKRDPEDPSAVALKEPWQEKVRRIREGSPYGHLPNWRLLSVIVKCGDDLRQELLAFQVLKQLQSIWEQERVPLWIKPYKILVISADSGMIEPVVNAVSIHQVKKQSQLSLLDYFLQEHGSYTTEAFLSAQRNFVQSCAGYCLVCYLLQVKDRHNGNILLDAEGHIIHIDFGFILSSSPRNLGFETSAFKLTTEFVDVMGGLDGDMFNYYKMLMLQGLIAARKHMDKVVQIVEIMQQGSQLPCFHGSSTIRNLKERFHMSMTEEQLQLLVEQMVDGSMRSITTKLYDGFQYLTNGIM
Protein kinase C zeta type (Homo sapiens), sequence (Q05513 whole entry): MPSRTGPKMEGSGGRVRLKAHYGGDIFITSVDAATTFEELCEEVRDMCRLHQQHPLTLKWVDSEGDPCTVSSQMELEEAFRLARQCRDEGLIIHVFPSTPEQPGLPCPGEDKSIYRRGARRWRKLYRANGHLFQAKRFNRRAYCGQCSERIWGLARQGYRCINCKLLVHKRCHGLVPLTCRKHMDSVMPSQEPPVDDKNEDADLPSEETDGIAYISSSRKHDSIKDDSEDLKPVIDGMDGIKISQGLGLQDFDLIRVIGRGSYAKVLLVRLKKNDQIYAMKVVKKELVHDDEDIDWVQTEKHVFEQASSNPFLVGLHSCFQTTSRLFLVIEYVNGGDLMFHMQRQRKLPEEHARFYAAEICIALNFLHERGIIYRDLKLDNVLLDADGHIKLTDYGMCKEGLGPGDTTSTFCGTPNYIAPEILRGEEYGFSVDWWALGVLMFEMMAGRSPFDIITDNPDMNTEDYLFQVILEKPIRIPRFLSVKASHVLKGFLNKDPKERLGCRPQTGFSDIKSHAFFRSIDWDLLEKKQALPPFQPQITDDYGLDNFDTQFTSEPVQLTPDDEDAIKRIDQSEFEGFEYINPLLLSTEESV
Phosphatidylinositol 4,5-bisphosphate 3-kinase catalytic subunit delta isoform (Homo sapiens), sequence (O00329 whole entry, canonical isoform): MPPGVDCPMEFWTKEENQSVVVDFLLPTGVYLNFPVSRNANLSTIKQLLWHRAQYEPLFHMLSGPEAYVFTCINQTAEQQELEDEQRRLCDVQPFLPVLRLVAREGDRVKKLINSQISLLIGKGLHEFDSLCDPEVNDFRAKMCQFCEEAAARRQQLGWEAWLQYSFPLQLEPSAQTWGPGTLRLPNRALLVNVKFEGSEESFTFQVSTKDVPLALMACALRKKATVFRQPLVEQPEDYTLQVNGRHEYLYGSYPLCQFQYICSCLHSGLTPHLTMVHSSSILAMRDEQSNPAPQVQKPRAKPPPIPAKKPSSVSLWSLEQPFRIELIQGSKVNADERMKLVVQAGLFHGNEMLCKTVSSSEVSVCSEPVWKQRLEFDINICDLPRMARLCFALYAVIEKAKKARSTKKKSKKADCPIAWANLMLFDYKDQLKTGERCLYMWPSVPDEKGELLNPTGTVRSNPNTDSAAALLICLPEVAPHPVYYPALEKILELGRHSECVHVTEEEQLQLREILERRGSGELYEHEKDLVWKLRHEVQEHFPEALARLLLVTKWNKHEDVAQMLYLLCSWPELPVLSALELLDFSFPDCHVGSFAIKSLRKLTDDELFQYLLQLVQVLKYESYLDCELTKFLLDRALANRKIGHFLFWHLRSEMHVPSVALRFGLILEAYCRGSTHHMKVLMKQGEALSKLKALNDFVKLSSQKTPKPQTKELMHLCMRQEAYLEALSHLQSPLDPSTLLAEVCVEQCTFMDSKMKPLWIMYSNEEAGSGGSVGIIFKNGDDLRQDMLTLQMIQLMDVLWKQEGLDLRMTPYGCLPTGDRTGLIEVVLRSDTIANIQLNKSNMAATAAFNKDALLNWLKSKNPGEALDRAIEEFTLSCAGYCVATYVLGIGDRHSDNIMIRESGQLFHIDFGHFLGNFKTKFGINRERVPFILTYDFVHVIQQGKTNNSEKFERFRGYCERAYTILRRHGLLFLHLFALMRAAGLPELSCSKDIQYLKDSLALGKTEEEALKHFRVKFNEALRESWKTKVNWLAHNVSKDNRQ
Dual specificity mitogen-activated protein kinase kinase 1 (Homo sapiens), sequence (Q02750 whole entry, canonical isoform): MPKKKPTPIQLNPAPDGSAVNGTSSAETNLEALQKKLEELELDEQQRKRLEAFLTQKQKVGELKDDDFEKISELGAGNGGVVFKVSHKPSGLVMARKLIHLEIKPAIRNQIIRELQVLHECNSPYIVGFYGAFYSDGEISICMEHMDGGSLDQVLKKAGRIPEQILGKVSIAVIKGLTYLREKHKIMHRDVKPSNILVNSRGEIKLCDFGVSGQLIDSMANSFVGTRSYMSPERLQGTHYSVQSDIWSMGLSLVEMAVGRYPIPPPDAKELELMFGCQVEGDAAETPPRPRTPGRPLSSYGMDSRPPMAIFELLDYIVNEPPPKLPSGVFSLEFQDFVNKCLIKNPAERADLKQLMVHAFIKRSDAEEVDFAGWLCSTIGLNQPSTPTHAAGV
Glycogen synthase kinase-3 beta (Homo sapiens), sequence (P49841 whole entry, looked up): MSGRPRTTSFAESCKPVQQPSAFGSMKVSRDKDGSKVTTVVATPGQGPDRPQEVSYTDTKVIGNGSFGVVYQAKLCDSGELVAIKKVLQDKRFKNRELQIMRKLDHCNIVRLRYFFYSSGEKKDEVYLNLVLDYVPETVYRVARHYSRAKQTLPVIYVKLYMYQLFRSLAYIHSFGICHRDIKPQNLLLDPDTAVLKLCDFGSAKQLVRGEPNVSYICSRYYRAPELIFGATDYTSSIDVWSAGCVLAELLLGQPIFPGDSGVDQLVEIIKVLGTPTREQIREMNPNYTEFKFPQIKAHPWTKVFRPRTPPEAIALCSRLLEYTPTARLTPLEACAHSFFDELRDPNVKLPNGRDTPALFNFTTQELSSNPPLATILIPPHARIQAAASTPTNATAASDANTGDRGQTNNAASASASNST

**Q.** What does the source list for `CN(C)C(=O)c1ccc(Oc2nc(-c3cnc(N)s3)nc(N3CCOCC3)n2)cc1`?
**A.** Cmax [1]: 12.6 µM; inhibition [2]: -1%; inhibition [3]: -1%; Activity [4]: Non-Toxic; Cmax [5]: 5.01 µM; concentration at 120 h [6]: 10 ng/g; EC50 (SK-OV-3): 0.5 µM; inhibition [7]: -3%; Activity [8]: Non-Toxic; inhibition [9]: 0%; Tmax [10]: 1.67 h; IC50 (Cytochrome P450 2D6): > 10 µM; TGI (HCT-116 [11]): Active; half-life [12]: 2.52 h; inhibition (INH) [13]: Not Active; inhibition [14]: 0%; inhibition [15]: 0%; inhibition [16]: 88%; Activity [17]: Non-Toxic; Activity (HCT-116 [18]): Dose-dependent effect; inhibition [19]: -1%
